# BAP1 inh = human BAP1 deubiquitinase inhibition; AID 436; actives 0.48% (n = 72,000); calls only at 20 µM; Q92560; recombinant BAP1, Ub-AMC hydrolysis fluorescence kinetic; hits give low values;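 active = activity remaining at or below 50% of control, provided the compound also passes the data quality filters; inactive = the rest, including low values that fail the filters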;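 note: 100% = DMSO wells rate and 0% = substrate alone blank rate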
# M1 ag = M1 muscarinic receptor agonism. CHO-M1 cells, Fluo-4 calcium fluorescence, agonist mode; hits give high values. B-score at 10 µM. actives 3% (n = 64,000);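 active = fluorescence rise, raw or as B-score row- and column-corrected plate score, outside the 99.7% band of its plate's samples, either direction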
# HEK293 NFkB inh = lowers PMA/ionomycin-induced NF-kB signal in HEK293 cells. HEK-293 NF-kB luciferase reporter, luminescence. inhibition, % at 3 µM. actives 0.21% (n = 62,000);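 active = inhibition above the mean of all tested compounds plus 3 SD, cut at about 40% in these data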;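 note: 0% = stimulated DMSO wells and 100% = 10 µM reference inhibitor 5653914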
#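 Material: HEK-293 cells with stable firefly luciferase reporter driven by four HIV NF-kB elements / Also added: PMA plus ionomycin mix as NF-kB-activating stimulus / Compound dosing: 3 µM once, 0.30% DMSO / Times: 1 h pretreatment, 16 h stimulation, 37 °C / Signal: luminescence / Evaluation: per-plate % inhibition versus controls / Benchmarks: DMSO and 10 µM reference inhibitor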
# M1 antag = M1 muscarinic receptor (rat) antagonism | P08482 | CHO-M1 cells, Fluo-4 calcium, ACh EC80 antagonist mode; hits give low values | B-score at 10 µM | actives 3.4% (n = 64,000);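 active = calcium fluorescence response, raw or row-and-column corrected B-score, differing from the plate sample mean either way at a set confidence level, mostly lower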
# Target sequence (P08482 whole entry, looked up): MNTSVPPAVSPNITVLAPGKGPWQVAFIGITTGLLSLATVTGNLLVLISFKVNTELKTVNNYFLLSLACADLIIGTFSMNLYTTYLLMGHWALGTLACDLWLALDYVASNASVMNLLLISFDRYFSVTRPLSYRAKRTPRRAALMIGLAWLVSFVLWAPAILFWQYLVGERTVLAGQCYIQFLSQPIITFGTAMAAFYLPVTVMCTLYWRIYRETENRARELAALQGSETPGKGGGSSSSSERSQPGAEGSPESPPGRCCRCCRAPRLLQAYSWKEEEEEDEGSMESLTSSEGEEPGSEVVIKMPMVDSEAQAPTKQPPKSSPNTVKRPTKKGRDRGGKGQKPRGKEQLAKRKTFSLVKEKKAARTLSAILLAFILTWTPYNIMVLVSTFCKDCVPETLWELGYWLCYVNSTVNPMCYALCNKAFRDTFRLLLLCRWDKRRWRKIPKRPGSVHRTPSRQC
# D1 mod = allosterically modulates the human D1 dopamine receptor. actives 5.9% (n = 58,000). HEK293 D1, CRE-luciferase, dopamine EC30 potentiation; actives deviate in either direction. P21728. AID 641. B-score at 10 µM;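 active = luminescence count or its row- and column-corrected plate score outside the 99.7% band of the plate's sample wells, on either side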
# DAT uptake mod = changed human dopamine transporter uptake under cocaine IC80; LLC-PK1 hDAT cells, [14C]-dopamine uptake with cocaine IC80; actives deviate in either direction; B-score at 10 µM; actives 1.3% (n = 110,000); AID 449768;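 active = Z score or B-score, a plate-position-corrected score, falls beyond the plate's 99.7% confidence bounds, in either direction; inactive = both scores lie inside the 99.7% bounds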;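 note: scored against the spread of the other compound wells on the same plate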
# * = called active by the depositor; i = inactive; / = not tested or not shown. Compounds with a hit are over-represented: about 7.2% of the library has one in this group of screens.
SMILES,BAP1 inh,M1 ag,HEK293 NFkB inh,M1 antag,D1 mod,DAT uptake mod
O=C(Nc1ccc(-c2nc3ccccc3[nH]2)cc1)c1cccc(C(F)(F)F)c1,i,/,/,/,/,/
Cc1ccc(S(=O)(=O)NC(C)(C)CN2CCN(C(c3ccccc3)c3ccccc3)CC2)cc1,i,/,/,/,/,/
c1ccc(COCCOCCN2CCOCCOCCOCCOCCOCC2)cc1,i,/,/,/,/,/
Cc1cccc(NC(=O)CCOc2ccccc2)c1,/,/,/,/,/,-1.9*
Cc1cc(N2CCOCC2)nc2ccc(NC(=O)CCC(=O)N3CCC(C)CC3)cc12,i,0.9,-9,-0.23,-0.43,1.1
CCCOC(=O)c1ccc(-c2c(C)noc2-c2ccc(OC)cc2O)o1,i,1.2,18,-0.3,0.076,2.8*
O=C(NCC1CCCO1)c1csc2c1CCCCC2 (stereo not given),i,-0.64,5,0.46,-3.3*,-0.27
N#Cc1c(NC(=O)Cn2cnc3ccccc3c2=O)oc(-c2ccccc2)c1-c1ccccc1,/,-0.86,0,1.5,-4.7*,-0.47
COC(=O)c1ccc(C=Nc2c(C)n(C)n(-c3ccccc3)c2=O)cc1,i,/,/,/,/,/
C=CCn1c(SCc2cccnc2)nnc1-c1ccncc1,i,-0.49,24,0.0057,0.05,0.17
CCOC(=O)CNC(=O)CSc1ncnc2c1cnn2-c1ccc(OC)cc1,i,-1.5,11,-0.011,-2.8*,0.19
Clc1ccc(-c2nnc(SCc3ccon3)o2)c(Cl)c1,i,-0.08,-35,0.39,-4.7*,1.3
CCC(NC(=O)NCc1ccc2c(c1)OCO2)(C(F)(F)F)C(F)(F)F,i,1.3,14,-0.88,-0.039,-3.4*
CCN(CC)C(=O)c1[nH]cnc1C(=O)Nc1ccc(OC)cc1,/,/,/,/,/,3.1*
Cn1c(/N=C/c2cc(Cl)ccc2O)nc2ccccc21,i,2.5*,18,0.32,1.5,0.18
O=[N+]([O-])c1cccc(N2COc3ccc4ccccc4c3C2)c1,i,/,/,/,/,/
CC(=O)c1c(C)oc(C)c1CSCc1ccc(C(=O)O)o1,i,-0.53,13,0.32,-8.1*,/
Cc1ccc(C2=NC(C)(C)N=C2SCC(=O)Nc2ccc(Cl)cc2)cc1,/,/,/,/,/,-7.4*
Cc1cc(N2CCN(C(=O)c3ccco3)CC2)n2nc(-c3cccc(F)c3)cc2n1,/,2.9*,10,-0.8,-0.13,1.9
CCOc1ccc(N2C(=O)CS/C2=N/NC(=O)COc2ccc3ccccc3c2)cc1,/,/,/,/,/,2.4*
O=C(CCCC(=O)N1CCCc2ccccc21)N1CCCc2ccccc21,/,1.2,11,-0.42,-0.27,2.7*
CC(NC(=O)Cn1ccsc1=N)C12CC3CC(CC(C3)C1)C2 (stereo not given),i,-0.81,-7,-1.9,0.2,-6.3*
O=S(=O)(c1ccccc1)N1N=C(c2ccccc2)CC1c1ccc(Br)cc1 (stereo not given),i,/,/,/,/,/
Oc1cc(O)c2c(c1)O[C@H](c1ccc(O)c(O)c1)[C@@H](O)C2,i,/,/,/,/,-0.75
CCc1cc2c(N3CCN(Cc4ccccc4)CC3)ncnc2s1,i,/,/,/,/,/
SMILES,BAP1 inh,M1 ag,HEK293 NFkB inh,M1 antag,D1 mod,DAT uptake mod
CC(C)C1C2CCC(C2)C1N (stereo not given),i,/,/,/,/,/
CC1(C)Cc2nc3sc4c(=O)n(CC(=O)NCc5ccccc5)cnc4c3cc2CO1,/,/,/,/,/,-2.9*
CCN(CC)S(=O)(=O)c1ccc(C(=O)OCCN2C(=O)CCC2=O)cc1,i,1.2,3,0.43,-4.9*,/
Cc1ccc(NC(=O)c2ccccc2F)nc1,i,-0.64,-29,0.27,-3*,0.016
CCN(CC)C(=O)c1sc2nc(N3CCOCC3)c3c(c2c1N)CCCC3,/,/,/,/,/,3*
CCCOc1c(OC)cccc1C1CC(=O)Nc2cc(OC)c(OC)c(OC)c21 (stereo not given),i,0.0063,98*,-0.33,-0.39,0.5
O=C(c1ccco1)N(Cc1ccc([N+](=O)[O-])cc1)c1ccc(Cl)cc1,/,/,/,/,/,0.56
COc1ccc(-c2cc(C(F)(F)F)n3nc(C(=O)NCc4ccco4)c(Cl)c3n2)cc1,/,/,/,/,/,-0.03
CCCCNC(=O)c1ccc2c(c1)N(CC)C(=O)CS2,i,0.8,6,-0.3,-0.74,0.83
CCOc1ccc(Br)cc1C1NC(=O)c2c(sc3c2CCN(C)C3)N1 (stereo not given),i,-0.41,9,1.8,-4.6*,/
O=C(NCCN1CCN(c2ccccc2F)CC1)C1CCCN(S(=O)(=O)c2cnc[nH]2)C1 (stereo not given),i,0.57,23,0.58,-3.2*,/
CCOC(=O)C(NC(C)=O)(Nc1ccc(S(=O)(=O)Nc2onc(C)c2C)cc1)C(F)(F)F (stereo not given),i,-0.61,8,0.53,-6.9*,-0.37
CCOC(=O)CSc1nc2c(sc(=S)n2-c2ccccc2OC)c(=O)n1Cc1ccco1,/,/,/,/,/,-4.3*
COCCn1c(CN2CCN(c3cccc(Cl)c3)CC2)nc2c1c(=O)n(C)c(=O)n2C,i,-0.2,3,-0.031,-3.5*,-0.072
CC12c3ccccc3C(c3ccccc31)C1C(=O)N(c3ccc(C#N)cc3)C(=O)C12 (stereo not given),i,/,/,/,/,/
NC1=NC[C@H](Cc2ccccc2)N1CCCCC1CCCCC1,/,/,/,/,/,-3*
CCc1c(C#N)c(N)nc2sc(C(=O)c3ccc(Br)cc3)c(N)c12,i,/,/,/,/,/
Cc1ccc(-n2nc3cc(C)c(NC(=O)COc4ccc5ccccc5c4)cc3n2)cc1,i,/,/,/,/,/
CCN(CC)S(=O)(=O)c1ccc(OC)c(NC(=O)c2cccc([N+](=O)[O-])c2C)c1,/,/,/,/,/,-7.7*
COc1ccccc1-c1nnc(SCc2nc3ccccc3s2)n1C,/,/,/,/,/,-0.15
CC1CCCN(S(=O)(=O)c2ccc3c(c2)CCN3C(=O)C2CCC2)C1 (stereo not given),i,-1.1,8,1.5,-4.1*,-0.82
O=C(NCc1ccco1)c1ccccc1NS(=O)(=O)c1ccc(Br)s1,/,/,/,/,/,-0.83
CCn1c(SCC(N)=O)nnc1-c1ccc2[nH]c(C)c(C)c2c1,i,-2.5,3,-0.88,-0.021,-0.88
NC1=NC2(CCCCC2)n2c(nc3ccccc32)N1,i,-1.2,1,-0.02,-4.6*,-0.65
O=C(CCN1C(=O)C2C3C=CC(C3)C2C1=O)Nc1c(F)cccc1F (stereo not given),i,0.19,11,0.17,-0.018,0.96
CC1(C)Oc2ccc(NC(=O)C3COc4ccccc4O3)cc2O1 (stereo not given),i,0.0013,-35,-0.3,-4.3*,-1.3
N#CCCN1CCN(C(=S)c2ccc(-c3ccc(Cl)c(Cl)c3)o2)CC1,i,0.0026,-5,-0.008,-0.039,1.3
Brc1ccc(C=NC2C3CC4CC(C3)CC2C4)cc1 (stereo not given),i,/,/,/,/,/
COc1ccc(NC(=O)c2cccc([N+](=O)[O-])c2C)c(OC)c1,i,/,/,/,/,/
O=C(Nc1ccc(N2CCCC2)c(Cl)c1)c1ccco1,i,1.2,-23,-0.45,-4*,0.42
